Measured values from ChEMBL document CHEMBL1129241, “Immunosuppressive cyclolignans” (J Med Chem, 1996).
≈ marks a conversion by molar mass, not a printed value.

Legend:
[1] = Compound was tested for Cytotoxic activity by lymphocyte viability assay.; conditions: Mus musculus
In short: (§1)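 Balb/c mouse splenocytes alone, added to wells holding dried test compound (eight dilutions, 10 to 3.33 × 10^-6 mg/mL, applied in EtOH and evaporated); culture-medium wells serve as nonspecific control. Incubated 96 h at 37 °C, 5% CO2, then MTT added; formazan dissolved in 2-propanol and absorbance read at 570 nm.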

Mus musculus [2] = species on record: Mus musculus; test: (§2) Compound was tested for Immunosuppression activity by mixed lymphocyte reaction (MLR) in murine splenocytes of mice; type: functional
In short: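 Two-way MLR: Balb/c and C57Bl/6 splenocytes combined in wells holding dried compound (eight dilutions, 10 to 3.33 × 10^-6 mg/mL, applied in EtOH and evaporated; duplicates). Incubated 96 h at 37 °C, 5% CO2, then pulsed 15 h with [3H]thymidine. Incorporated label counted after glass-fibre filtration. Proliferation expressed as percent of control; IC50 interpolated.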

[3] = Non cytotoxic IM activity index which is the ratio of IC50 of LcV to IC50 of MLR; type: functional
Mus musculus [4] = species on record: Mus musculus; test: as §2; type: functional, organism-based
In short: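 Two-way mixed lymphocyte reaction using splenocytes from Balb/c and C57Bl/6 mice, combined in equal volumes. Compounds were dissolved in absolute EtOH and tested at eight dilutions from 10 to 3.33 × 10^-6 mg/mL, in duplicate, with the solvent dried onto the wells. Cultures ran 96 h at 37 °C in 5% CO2, then were pulsed 15 h with [3H]thymidine. Incorporation was counted by scintillation; IC50 was interpolated from % proliferation relative to control.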

[5] = Compound was tested for Cytotoxic activity by lymphocyte viability assay; conditions: Mus musculus; in short: as §1

## COc1cc([C@@H]2c3cc4c(cc3C3=NOC[C@H]3[C@@H]2C(=O)O)OCO4)cc(OC)c1OC
[1]
  IC50: 30 µg/mL (≈ 70.2 µM)
Mus musculus [2]
  IC50: < 0.009 µg/mL
[3]
  Selectivity index: >3333

## COC(=O)[C@@H]1[C@H](c2cc(OC)c(OC)c(OC)c2)c2cc3c(cc2C2=NN(c4ccc(C)cc4)C[C@H]21)OCO3
[1]
  IC50: > 26 µg/mL
Mus musculus [2]
  IC50: 0.848 µg/mL (≈ 1.6 µM)
[3]
  Selectivity index: >31

## COc1cc(C2c3cc4c(cc3[C@@H](OC(C)=O)C3COC(=O)C23)OCO4)cc(OC)c1OC(C)=O (some centres not stated)
[1]
  IC50: 22.8 µg/mL (≈ 47.1 µM)
Mus musculus [4]
  IC50: 0.453 µg/mL (≈ 0.935 µM)
[3]
  Selectivity index: 50

## COC(=O)[C@@H]1[C@H](c2cc(OC)c(OC)c(OC)c2)c2cc3c(cc2C(=O)[C@H]1CO)OCO3
[1]
  IC50: > 25 µg/mL
Mus musculus [2]
  IC50: 1.41 µg/mL (≈ 3.17 µM)
[3]
  Selectivity index: >18

## COc1cc(C2C3=C(COC3=O)Cc3cc4c(cc32)OCO4)cc(OC)c1OC (configuration not stated)
[1]
  IC50: 27.5 µg/mL (≈ 69.4 µM)
Mus musculus [4]
  IC50: 0.00825 µg/mL (≈ 0.0208 µM)
[3]
  Selectivity index: >3333

## COc1cc([C@@H]2c3cc4c(cc3C3=NN(c5ccccc5)C[C@H]3[C@@H]2COC(C)=O)OCO4)cc(OC)c1OC
[1]
  IC50: > 100 µg/mL
Mus musculus [2]
  IC50: 9.29 µg/mL (≈ 17.5 µM)
[3]
  Selectivity index: >11

## COc1cc([C@@H]2c3cc4c(cc3C(=O)[C@H]3COC(=O)[C@H]23)OCO4)cc(OC)c1O
[1]
  IC50: > 25 µg/mL
Mus musculus [2]
  IC50: 11.8 µg/mL (≈ 29.6 µM)
[3]
  Selectivity index: >2

## COc1cc([C@@H]2c3cc4c(c(O)c3C[C@H]3COC(=O)[C@@H]32)OCO4)cc(OC)c1O
[1]
  IC50: 12.8 µg/mL (≈ 32 µM)
Mus musculus [2]
  IC50: < 0.00495 µg/mL
[3]
  Selectivity index: >2586

## COc1cc(C2c3cc4c(cc3CC3COC(=O)C32)OCO4)cc(OC)c1OC(C)=O (configuration not stated)
[1]
  IC50: 15.8 µg/mL (≈ 37.1 µM)
Mus musculus [4]
  IC50: 0.0718 µg/mL (≈ 0.168 µM)
[3]
  Selectivity index: 220

## COC(=O)[C@@H]1[C@H](c2cc(OC)c(OC)c(OC)c2)c2cc3c(cc2C2=NN(C(C)=O)C[C@H]21)OCO3
[1]
  IC50: > 100 µg/mL
Mus musculus [2]
  IC50: 7.68 µg/mL (≈ 15.9 µM)
[3]
  Selectivity index: >13

## COc1cc([C@@H]2c3cc4c(cc3C[C@H]3COC(=O)[C@@H]32)OCO4)cc(OC)c1O [4'-DEMETHYLDEOXYPODOPHYLLOTOXIN]
[1]
  IC50: 11.5 µg/mL (≈ 29.9 µM)
Mus musculus [2]
  IC50: 0.00281 µg/mL (≈ 0.00731 µM)
[3]
  Selectivity index: 4097

## COc1cc([C@@H]2c3cc4c(c(O)c3C[C@H]3COC(=O)[C@@H]32)OCO4)cc(OC)c1OC [BETA-PELTATIN A]
[1]
  IC50: 19.7 µg/mL (≈ 47.5 µM)
Mus musculus [2]
  IC50: < 0.00945 µg/mL
[3]
  Selectivity index: >2085

## COc1cc([C@@H]2c3cc4c(cc3[C@@H](O)[C@H]3COC(=O)[C@H]23)OCO4)cc(OC)c1OC [EPIPODOPHYLLOTOXIN]
[1]
  IC50: > 65 µg/mL
Mus musculus [2]
  IC50: 0.229 µg/mL (≈ 0.553 µM)
[3]
  Selectivity index: >284

## COc1cc([C@@H]2c3cc4c(cc3[C@H](O)[C@H]3COC(=O)[C@H]23)OCO4)cc(OC)c1OC [PODOFILOX]
Mus musculus [4]
  IC50: < 0.128 µg/mL
[5]
  IC50: 280 µg/mL (≈ 676 µM)
[3]
  Selectivity index: >2190
